Laboratory results as given in ChEMBL document CHEMBL4219194, “Diversity-oriented synthesis of pyrazoles derivatives from flavones and isoflavones leads to the discovery of promising reversal agents of fluconazole resistance in Candida albicans” (2018).
In brackets after ≈: the same amount, converted by molar mass.

What was measured:
Type in all cases: functional
[1] = system: Candida albicans; experiment: Potentiation of fluconazole-induced antifungal activity against fluconazole-resistant Candida albicans 28A after 48 hrs by broth microdilution checkerboard method
In short: (§1)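 Checkerboard dose-response matrix on strain 28A with gradients of fluconazole and the test compound in RPMI 1640, read after 48 h at 35 °C. MIC80 is taken alone and in combination, and FICI is calculated. Synergy is FICI ≤0.5, indifference >0.5-4, and antagonism >4.0.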

[2] = system: Candida albicans; experiment: Antifungal activity against Candida albicans SC5314 after 48 hrs by broth microdilution method; details: SC5314, 48 h
In short: (§2)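 MIC80 read by broth microdilution, with fluconazole as the positive antifungal agent. Values are reported in µg/mL as means of three independent experiments. Strains: wild-type SC5314 and DSY654, which lacks the Cdr1 and Cdr2 efflux pumps.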

[3] = system: Candida albicans; experiment: Potentiation of fluconazole-induced antifungal activity against fluconazole-resistant Candida albicans 28A assessed as fluconazole MIC80 after 48 hrs by broth microdilution checkerboard method; in short: as §1
[4] = system: Candida albicans; experiment: Synergistic antifungal activity against fluconazole-resistant Candida albicans 28A after 48 hrs in presence of fluconazole by broth microdilution checkerboard method; in short: as §1
[5] = system: Candida albicans; experiment: Antifungal activity against fluconazole-resistant Candida albicans 28A after 48 hrs by broth microdilution method
In short: (§3)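 Clinical fluconazole-resistant isolates tested in broth microdilution with the compound alone. The endpoint is MIC80, the lowest concentration giving 80% growth inhibition, in µg/mL.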

[6] = system: Candida albicans; experiment: Antifungal activity against CDR1 and CDR2 efflux pump deficient Candida albicans DSY654 after 48 hrs by broth microdilution method; details: DSY654, 48 h; in short: as §2
[7] = system: Candida albicans; experiment: Potentiation of fluconazole-induced antifungal activity against drug-resistant Candida albicans 28I assessed as fluconazole MIC80 after 48 hrs by broth microdilution checkerboard method
In short: (§4)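 Broth microdilution checkerboard of fluconazole crossed with the test compound against clinical FLC-resistant isolates. MIC80 is read for each agent alone and in combination, and FICI is calculated. Synergy is FICI ≤0.5, indifference >0.5-4, and antagonism >4.0.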

[8] = system: Candida albicans; experiment: Antifungal activity against drug-resistant Candida albicans 28I after 48 hrs by broth microdilution method; in short: as §3
[9] = system: Candida albicans; experiment: Synergistic antifungal activity against drug-resistant Candida albicans 28J after 48 hrs in presence of fluconazole by broth microdilution checkerboard method; in short: as §4
[10] = system: Candida albicans; experiment: Potentiation of fluconazole-induced antifungal activity against drug-resistant Candida albicans 28I after 48 hrs by broth microdilution checkerboard method; in short: as §4
[11] = system: Candida albicans; experiment: Potentiation of fluconazole-induced antifungal activity against drug-resistant Candida albicans 28J after 48 hrs by broth microdilution checkerboard method; in short: as §4
[12] = system: Candida albicans; experiment: Antifungal activity against drug-resistant Candida albicans 28J after 48 hrs by broth microdilution method; in short: as §3
[13] = system: Candida albicans; experiment: Synergistic antifungal activity against drug-resistant Candida albicans 28I after 48 hrs in presence of fluconazole by broth microdilution checkerboard method; in short: as §4
[14] = system: Candida albicans; experiment: Potentiation of fluconazole-induced antifungal activity against drug-resistant Candida albicans 28J assessed as fluconazole MIC80 after 48 hrs by broth microdilution checkerboard method; in short: as §4

SMILES	fractional inhibitory concentration index (FICI) [1]	MIC80 [2]	MIC80 [3]	MIC80 [4]	MIC80 [5]	MIC80 [6]	MIC80 [7]	MIC80 [8]	MIC80 [9]	fractional inhibitory concentration index (FICI) [10]	fractional inhibitory concentration index (FICI) [11]	MIC80 [12]	MIC80 [13]	MIC80 [14]
COc1ccc(-c2cc(-c3ccccc3)nn2CCO)c(O)c1OC	2	> 128 µg/mL	> 128 µg/mL	> 128 µg/mL	> 128 µg/mL	> 128 µg/mL								
COc1ccc(-n2nc(-c3ccccc3)cc2-c2ccc(OC)c(OC)c2O)cc1	2	> 128 µg/mL	> 128 µg/mL	> 128 µg/mL	> 128 µg/mL	8 µg/mL (≈ 19.9 µM)								
COc1cc(O)c(-c2cc(-c3ccccc3)n[nH]2)c(OC)c1	0.252	8 µg/mL (≈ 27 µM)	0.25 µg/mL	8 µg/mL	32 µg/mL (≈ 108 µM)	1 µg/mL (≈ 3.37 µM)	0.25 µg/mL	32 µg/mL (≈ 108 µM)	8 µg/mL	0.252	0.254	32 µg/mL (≈ 108 µM)	8 µg/mL	0.5 µg/mL
COc1ccc(-c2cn(-c3ccccc3)nc2-c2c(O)cc(OC)cc2OC)cc1	2	> 128 µg/mL	> 128 µg/mL	> 128 µg/mL	> 128 µg/mL	> 128 µg/mL								
OC(Cn1cncn1)(Cn1cncn1)c1ccc(F)cc1F [FLUCONAZOLE]		2 µg/mL (≈ 6.53 µM)			> 128 µg/mL	0.25 µg/mL (≈ 0.816 µM)		> 128 µg/mL				> 128 µg/mL		
